Source: paper PMC9748978 (RSC Advances, 2022)
Like-named read-outs stand apart in the source and are kept apart here.

Experiments:
Tack = format: physicochemical; details: transdermal patch (cross-linked adhesive film containing the active ingredient)
Method in brief: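 Tested with a tensile testing machine per AFERA 4015. The patch has an acrylate copolymer adhesive matrix with the active substance added as an ethyl acetate solution, dosed on the basis of 200 mg per 140 cm2. It was coated at 250 μm on polyester film and cross-linked by UV after 10 min at 110 °C.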

[1] = Accumulation in the skin after 24 h penetration; format: in vitro ADME, pig; details: after 24 h of penetration from solution, porcine skin
Method in brief: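 Franz diffusion cells with porcine abdominal skin, PBS (pH 7.4) acceptor at 37.0 ± 0.5 °C. After 24 h penetration the skin was removed, rinsed in PBS pH 7.4, dried at room temperature, weighed, cut to the 1 cm2 diffusion area and minced. It was then extracted in methanol for 24 h at 4 °C, homogenized 3 min and centrifuged at 3500 rpm for 5 min. Supernatant was assayed by HPLC, expressed as μg IBU per g skin.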

[2] = compound, TG; cited from earlier work
[3] = format: in vitro ADME; details: pig skin; for CUM – cumulative permeation mass / Q – the percentage of the applied dose after 24 h: 24 h; for CUM – cumulative permeation mass / Q – the percentage of the applied dose after 24 h / J SS – steady-state flux / K m – skin partition coefficient / L T – lag time / K P – permeability coefficient: solution in 70% ethanol; for steady-state flux (JSS): from ethanol solution
Method in brief: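 Pig abdominal skin in Franz cells with 8 cm3 PBS (pH 7.4) acceptor at 37.0 ± 0.5 °C, stirred 400 rpm. Donor: 1 cm3 of about 5% solution (about 0.05 g cm−3) in 70% ethanol, stoppered. Acceptor sampled (0.3 cm3, buffer replaced) at 0.5–24 h and assayed by HPLC. Jss is the slope of cumulative mass versus time, and lag time is the x-intercept. Kp, D and Km are calculated from these. Mean ± SD, ANOVA/Tukey.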

[4] = format: in vitro ADME, pig; details: from transdermal patch
Solubility in water = format: physicochemical; details: 25 °C, 24 h
[5] = n-octanol/water partition coefficient, shake flask method; format: physicochemical; details: n-octanol–water, 25 °C
Method in brief: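 10 mg of compound was shaken with 5 ml n-octanol-saturated water and 5 ml water-saturated n-octanol, stirred 3 h at 25 °C, and the layers were separated. Aqueous concentration was measured by HPLC. Octanol-layer concentration was taken as total minus aqueous. log P = log C0 − log Cw.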

[6] = Thermogravimetric analysis; format: physicochemical; details: compound, TG
Method in brief: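 About 5 mg samples were heated from 25 to 1000 °C on a thermobalance under nitrogen (10 ml min−1) and under air (25 ml min−1). Onset decomposition temperature was read from TG curves and maximum decomposition temperature from DTG curves.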

Molecule | Tack (Tack) | accumulation in the skin [1] | T max (maximum decomposition temperature) [2] | T onset (the onset of the thermal degradation) [2] | CUM – cumulative permeation mass [3] | Q – the percentage of the applied dose after 24 h [3] | steady-state flux (JSS) [3] | J SS – steady-state flux [3] | K m – skin partition coefficient [3] | L T – lag time [3] | delay time (lag time) [4] | Solubility in water (Solubility in water) | Solubility in water (as ibuprofen) (Solubility in water) | log P [5] | K P – permeability coefficient [3] | T max (maximum decomposition temperature) [6] | T onset (the onset of the thermal degradation) [6]
CC(C)Cc1ccc(C(C)C(=O)[O-])cc1.[Na+] (stereo not drawn) [[IBU][Na], sodium ibuprofenate] | 0.05 N |  |  |  |  |  |  |  |  |  |  |  |  |  |  |  | 
CC(C)Cc1ccc(C(C)C(=O)O)cc1 (racemic) [[IBU], (R,S)-Ibuprofen, reference compound] |  | 725.49 ± 164.6184 μg IBU per g skin | 218.7 °C | 189.8 °C | 133.35 μg cm^−2 | 9.33% | 25.87 μg IBU per cm^2 h | 25.87 μg cm^−2 | 0.281 | 2.582 min |  |  |  |  |  |  | 
CC(C)Cc1ccc(C(C)C(=O)O)cc1.CCCOC(=O)[C@@H](N)Cc1ccccc1 [[PheOPr][IBU], L-phenylalanine propyl ester ibuprofenate] |  | 602.86 ± 76.98 μg IBU per g skin | 210.4 °C | 157.0 °C | 454.86 μg cm^−2 | 15.80% | 28.01 μg IBU per cm^2 h | 28.01 μg cm^−2 | 0.200 | 1.705 min | about 1 h | 9.481 ± 0.066 g dm^−3 | 4.596 ± 0.161 g IBU per dm^3 | +1.021 | 19.606 cm/h |  | 
L-histidine propyl ester bis(ibuprofenate) [[HisOPr][IBU]] |  |  |  |  | 335.13 μg cm^−2 | 7.90% | 21.33 μg IBU per cm^2 h | 21.33 μg cm^−2 | 0.192 | 2.141 min |  |  |  | +0.963 | 14.918 cm/h | 212.5 °C | 157.5 °C
CC(C)Cc1ccc(C(C)C(=O)O)cc1.CCCOC(=O)[C@@H](N)Cc1ccc(O)cc1 [[TyrOPr][IBU], L-tyrosine propyl ester ibuprofenate] |  | 609.35 ± 106.07 μg IBU per g skin |  |  | 284.27 μg cm^−2 | 9.51% |  | 25.57 μg cm^−2 | 0.229 | 2.133 min |  | 8.569 ± 0.022 g dm^−3 | 4.188 ± 0.065 g IBU per dm^3 | +1.055 | 17.898 cm/h | 209.4 °C | 148.1 °C
CC(C)Cc1ccc(C(C)C(=O)O)cc1.CCCOC(=O)[C@@H](N)Cc1c[nH]c2ccccc12 [[TrpOPr][IBU], L-tryptophan propyl ester ibuprofenate] |  | 595.41 ± 76.32 μg IBU per g skin |  |  | 319.22 μg cm^−2 | 12.42% |  | 22.72 μg cm^−2 | 0.208 | 2.179 min |  | 9.396 ± 0.027 g dm^−3 | 4.577 ± 0.037 g IBU per dm^3 | +1.044 | 15.907 cm/h | 219.3 °C | 
